In brackets after ≈: the same amount, converted by molar mass.
Experiments:
Type in all cases: functional
Helicobacter pylori [1] = assay: Anti-bacterial activity against Helicobacter pylori Clinical isolate F1 measured after 72 hrs incubation by modified broth dilution method
Helicobacter pylori [2] = assay: Bactericidal activity against Helicobacter pylori Clinical isolate F1 measured after 72 hrs of incubation under microaerophilic conditions by modified broth dilution method; details: read-out: MBC99.9
In short: (§1)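 H. pylori (NCTC 11637, F1, 23, F4). Wells with no visible growth in the MIC assay spotted (10 μL) onto Skirrow agar. Plates incubated 72 h at 37 °C, microaerophilic, 100% humidity. MBC = concentration killing 99.9% of the initial inoculum. Triplicate, on at least three different days.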

Helicobacter pylori [3] = assay: Anti-bacterial activity against Helicobacter pylori Clinical isolate 23 measured after 72 hrs incubation by modified broth dilution method
Helicobacter pylori [4] = assay: Bactericidal activity against Helicobacter pylori Clinical isolate 23 measured after 72 hrs of incubation under microaerophilic conditions by modified broth dilution method; details: read-out: MBC99.9; in short: as §1
Helicobacter pylori [5] = assay: Anti-bacterial activity against Helicobacter pylori NCTC 11637 measured after 72 hrs incubation by modified broth dilution method
Helicobacter pylori [6] = assay: Bactericidal activity against Helicobacter pylori NCTC 11637 measured after 72 hrs of incubation under microaerophilic conditions by modified broth dilution method; details: read-out: MBC99.9; in short: as §1
Helicobacter pylori [7] = assay: Anti-bacterial activity against Helicobacter pylori Clinical isolate F4 measured after 72 hrs incubation by modified broth dilution method
Helicobacter pylori [8] = assay: Bactericidal against Helicobacter pylori Clinical isolate F4 measured after 72 hrs of incubation under microaerophilic conditions by modified broth dilution method; details: read-out: MBC99.9; in short: as §1
Helicobacter pylori [9] = assay: Anti-bacterial activity against Helicobacter pylori measured after 72 hrs incubation by modified broth dilution method
Helicobacter pylori [10] = assay: Bactericidal against Helicobacter pylori measured after 72 hrs of incubation under microaerophilic conditions by modified broth dilution method
In short: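 Wells with no visible growth in the MIC assay spotted (10 μL) onto Skirrow agar. Plates incubated 72 h at 37 °C, microaerophilic, 100% humidity. Triplicate, on at least three different days.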

Row | SMILES | MIC (Helicobacter pylori [1]) [µg/mL] | MBC (Helicobacter pylori [2]) [µg/mL] | MIC (Helicobacter pylori [3]) [µg/mL] | MBC (Helicobacter pylori [4]) [µg/mL] | MIC (Helicobacter pylori [5]) [µg/mL] | MBC (Helicobacter pylori [6]) [µg/mL] | MIC (Helicobacter pylori [7]) [µg/mL] | MBC (Helicobacter pylori [8]) [µg/mL] | MIC50 (Helicobacter pylori [9]) [µg/mL] | MIC90 (Helicobacter pylori [9]) [µg/mL] | MBC90 (Helicobacter pylori [10]) [µg/mL]
1 | COc1ccc(/N=N/c2cc(C=O)cc(OC)c2O)cc1 | 64 (≈ 224 µM) | 128 (≈ 447 µM) | > 128 | > 128 | > 128 | > 128 | > 128 | > 128 | > 128 | > 128 | >128
2 | Cc1cc(/N=N/c2ccccc2Cl)c(C(C)C)c(/N=N/c2ccccc2Cl)c1O | 64 (≈ 150 µM) | > 128 | 128 (≈ 300 µM) | > 128 | 128 (≈ 300 µM) | 128 (≈ 300 µM) | 128 (≈ 300 µM) | > 128 | 128 (≈ 300 µM) | 128 (≈ 300 µM) | >128
3 | COc1cc(C=O)cc(/N=N/c2ccc(Br)cc2)c1O | 8 (≈ 23.9 µM) | 8 (≈ 23.9 µM) | 32 (≈ 95.5 µM) | 32 (≈ 95.5 µM) | 16 (≈ 47.7 µM) | 16 (≈ 47.7 µM) | 16 (≈ 47.7 µM) | 16 (≈ 47.7 µM) | 16 (≈ 47.7 µM) | 32 (≈ 95.5 µM) | 32 (≈ 95.5 µM)
4 | COc1ccc(/N=N/c2cc(C(C)C)c(OC(=S)N(C)C)cc2C)cc1 | 128 (≈ 345 µM) | > 128 | 128 (≈ 345 µM) | 128 (≈ 345 µM) | > 128 | > 128 | 128 (≈ 345 µM) | 128 (≈ 345 µM) | 128 (≈ 345 µM) | > 128 | >128
5 | C=CCc1cc(/N=N/c2ccc(Cl)cc2Cl)c(O)c(OC)c1 | > 128 | > 128 | > 128 | > 128 | 128 (≈ 380 µM) | 128 (≈ 380 µM) | > 128 | > 128 | > 128 | > 128 | >128
6 | Cc1cc(/N=N/c2ccc(Br)cc2)c(C(C)C)c(/N=N/c2ccc(Br)cc2)c1O | > 128 | > 128 | > 128 | > 128 | 128 (≈ 248 µM) | 128 (≈ 248 µM) | > 128 | > 128 | > 128 | > 128 | >128
7 | Cc1cc(/N=N/c2ccccc2Cl)c(C(C)C)cc1O | 4 (≈ 13.9 µM) | 4 (≈ 13.9 µM) | 4 (≈ 13.9 µM) | 4 (≈ 13.9 µM) | 4 (≈ 13.9 µM) | 4 (≈ 13.9 µM) | 2 (≈ 6.93 µM) | 2 (≈ 6.93 µM) | 4 (≈ 13.9 µM) | 4 (≈ 13.9 µM) | 4 (≈ 13.9 µM)
8 | Cc1ccccc1/N=N/c1cc(C(C)C)c(O)cc1C | 4 (≈ 14.9 µM) | 4 (≈ 14.9 µM) | 8 (≈ 29.8 µM) | 8 (≈ 29.8 µM) | 4 (≈ 14.9 µM) | 4 (≈ 14.9 µM) | 4 (≈ 14.9 µM) | 4 (≈ 14.9 µM) | 4 (≈ 14.9 µM) | 8 (≈ 29.8 µM) | 8 (≈ 29.8 µM)
9 | COc1ccc(/N=N/c2cc(C)c(O)c(/N=N/c3ccc(OC)cc3)c2C(C)C)cc1 | > 128 | > 128 | > 128 | > 128 | > 128 | > 128 | > 128 | > 128 | > 128 | > 128 | >128
10 | COc1cc(C=O)cc(/N=N/c2ccc(Cl)c(Cl)c2)c1O | 64 (≈ 197 µM) | 64 (≈ 197 µM) | 64 (≈ 197 µM) | 128 (≈ 394 µM) | 128 (≈ 394 µM) | 128 (≈ 394 µM) | 128 (≈ 394 µM) | 128 (≈ 394 µM) | 64 (≈ 197 µM) | 128 (≈ 394 µM) | 128 (≈ 394 µM)
11 | Cc1cc(OC(=S)N(C)C)c(C(C)C)cc1/N=N/c1ccc([N+](=O)[O-])cc1 | > 128 | > 128 | > 128 | > 128 | > 128 | > 128 | > 128 | > 128 | > 128 | > 128 | >128
12 | COc1cc(C=O)cc(/N=N/c2ccccc2Cl)c1O | 16 (≈ 55 µM) | 16 (≈ 55 µM) | 64 (≈ 220 µM) | 64 (≈ 220 µM) | 64 (≈ 220 µM) | 64 (≈ 220 µM) | 64 (≈ 220 µM) | 64 (≈ 220 µM) | 64 (≈ 220 µM) | 64 (≈ 220 µM) | 64 (≈ 220 µM)
13 | COc1cc(C)c(/N=N/c2ccc([N+](=O)[O-])cc2)cc1C(C)C | > 128 | > 128 | > 128 | > 128 | > 128 | > 128 | > 128 | > 128 | > 128 | > 128 | >128
